Each structure is given as a SMILES string. Some results are limits rather than exact numbers.

Test [1] concerns the target Growth hormone secretagogue receptor type 1 (Homo sapiens, UniProt Q92847). The test can be described thus: Agonist activity at human GHS receptor expressed in H4 cells by FLIPR assay. The class given is functional, cell-based.
The test system of test [2] is Rattus norvegicus. The test is described as follows: Stimulation of growth hormone release in rat at 0.17 umol/kg, iv relative to control. The class given is functional. Put shortly:
(§1)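 Fasted male Wistar rats (200–250 g) were anesthetized with ketamine 30 mg/kg plus xylazine 10 mg/kg ip. They were dosed iv at 10 mL/kg in vehicle (10% ethanol, […] V/V), five rats per group. Aortic blood was drawn 15 min post-dose, and plasma rat GH was measured by radioimmunoassay. Results are given as % GH increase ± SEM versus vehicle control.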

For test [3], the system named is Rattus norvegicus. The test is described as follows: Stimulation of growth hormone release in rat at 0.052 umol/kg, iv relative to control. The class given is functional. Put shortly:
as §1

The test system of test [4] is Rattus norvegicus. The test can be described thus: Stimulation of growth hormone release in rat at 0.017 umol/kg, iv relative to control. The class given is functional. Put shortly: as §1

Chain of Growth hormone secretagogue receptor type 1 (Q92847 whole entry): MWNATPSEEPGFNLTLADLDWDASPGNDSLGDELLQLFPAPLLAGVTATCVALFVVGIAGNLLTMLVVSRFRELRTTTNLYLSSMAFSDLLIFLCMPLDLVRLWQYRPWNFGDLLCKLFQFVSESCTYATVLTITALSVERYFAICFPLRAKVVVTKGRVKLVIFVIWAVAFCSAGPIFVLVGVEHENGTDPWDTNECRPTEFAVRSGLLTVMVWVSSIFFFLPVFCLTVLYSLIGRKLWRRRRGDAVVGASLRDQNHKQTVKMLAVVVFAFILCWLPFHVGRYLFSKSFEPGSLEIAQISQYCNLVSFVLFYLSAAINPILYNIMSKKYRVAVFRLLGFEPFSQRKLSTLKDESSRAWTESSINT

Take `CC(C)(N)C(=O)N[C@H](COCc1ccccc1)c1nnnn1CCOC(=O)NCCCCO`: the Intrinsic activity in test [1] was > 85%. The Activity in the test with Rattus norvegicus [2] is recorded as 264%.
Broadly, the EC50 is the concentration needed to bring the measured effect to its halfway point. A high value points to weaker potency. As to `CC(C)(N)C(=O)N[C@H](COCc1ccccc1)c1nnnn1CCCC(=O)NCCCc1ccccc1`, in test [1], the EC50 was 33 nM and the Intrinsic activity is > 85%.
On the same counts, the results for `CC(C)(N)C(=O)N[C@H](COCc1ccccc1)c1nnnn1CCOc1ccccc1C(=O)NCCCCO` are 0.9 nM and > 85%.
On to `CC(C)(N)C(=O)N[C@H](COCc1ccccc1)c1nnnn1CCCC(=O)NCCCCCCO`, for which, in test [1], the EC50 came out at 0.6 nM and the Intrinsic activity is > 85%. Moreover, the Activity with Rattus norvegicus [2] amounted to 522%.
Regarding `CC(C)(N)C(=O)N[C@H](COCc1ccccc1)c1nnnn1CCNC(=O)CCS(C)(=O)=O`, in test [1], the EC50 worked out at 14.7 nM and the Intrinsic activity is > 85%.
On the same counts, the results for `CC(C)(N)C(=O)N[C@H](COCc1ccccc1)c1nnnn1CCNC(=O)CCc1cccc(O)c1` are 0.64 nM and > 85%.
The corresponding values for `CC(C)(N)C(=O)N[C@H](COCc1ccccc1)c1nnnn1CCCC(=O)NCCCCCO` are 1.3 nM and > 85%.
The corresponding values for `CC(C)(N)C(=O)N[C@H](COCc1ccccc1)c1nnnn1CCCC(=O)NCCC(N)=O` are 7.6 nM and > 85%.
`CC(C)(N)C(=O)N[C@H](COCc1ccccc1)c1nnnn1CCCC(=O)NCCS(=O)(=O)CCO` yielded an EC50 in test [1] of 0.2 nM. Besides, in test [1], the Intrinsic activity is > 85%. Also, the Activity in the test with Rattus norvegicus [2] stood at 1290%; with Rattus norvegicus [3], 956%; with Rattus norvegicus [4] it was 398%.
On to `CC(C)(N)C(=O)N[C@H](COCc1ccccc1)c1nnnn1CCCC(=O)NCCc1cccc(S(=O)(=O)CCO)c1`, for which, in test [1], a half-maximal effect (EC50) was put at 105 nM and the Intrinsic activity is > 85%.
The corresponding values for `CC(C)(N)C(=O)N[C@H](COCc1ccccc1)c1nnnn1CCOc1cccc(C(=O)NCCO)c1` are 8.4 nM and > 85%.
For the molecule `CC(C)(N)C(=O)N[C@H](COCc1ccccc1)c1nnnn1CCCC(=O)NCCc1cccc(O)c1`, in test [1], the EC50 was found to be 0.2 nM and the Intrinsic activity is > 85%. In addition, the Activity in the test on Rattus norvegicus [2] is 606%.
Regarding `CC(C)(N)C(=O)N[C@H](COCc1ccccc1)c1nnnn1CCCC(=O)NCCO`, in test [1], a half-maximal response (EC50) required 40 nM and the Intrinsic activity was > 85%.
The corresponding values for `CC(C)(N)C(=O)N[C@H](COCc1ccccc1)c1nnnn1CCCC(=O)NCCS(C)(=O)=O` are 4.1 nM and > 85%.
Turning to `CC(C)(N)C(=O)N[C@H](COCc1ccccc1)c1nnnn1CCCC(=O)NCCSCCO`, in test [1], it took 0.2 nM to reach a half-maximal effect (EC50) and the Intrinsic activity is > 85%.
Regarding `CC(C)(N)C(=O)N[C@H](COCc1ccccc1)c1nnnn1CCCC(=O)NCCCCO`, in test [1], a half-maximal effect (EC50) was put at 1.8 nM and the Intrinsic activity was > 85%.
On the same counts, the results for `CC(C)(N)C(=O)N[C@H](COCc1ccccc1)c1nnnn1CCCC(=O)NCCCO` are 27 nM and > 85%.
Turning to `CCCCCCCC(=O)OC[C@H](NC(=O)CNC(=O)[C@@H](N)CCCNC(=N)N)C(=O)N[C@@H](CO)C(=O)N[C@@H](Cc1ccccc1)C(=O)N[C@@H](CC(C)C)C(=O)N[C@@H](CO)C(=O)N1CCC[C@H]1C(=O)N[C@@H](CCC(=O)O)C(=O)N[C@@H](Cc1cnc[nH]1)C(=O)N[C@@H](CCC(N)=O)C(=O)N[C@@H](CCCCN)C(=O)N[C@@H](C)C(=O)N[C@@H](CCC(N)=O)C(=O)N[C@@H](CCC(N)=O)C(=O)N[C@@H](CCCNC(=N)N)C(=O)N[C@@H](CCCCN)C(=O)N[C@@H](CCC(=O)O)C(=O)N[C@@H](CO)C(=O)N[C@@H](CCCCN)C(=O)N[C@@H](CCCCN)C(=O)N1CCC[C@H]1C(=O)N1CCC[C@H]1C(=O)N[C@@H](C)C(=O)N[C@@H](CCCCN)C(=O)N[C@@H](CC(C)C)C(=O)N[C@@H](CCC(N)=O)C(=O)N1CCC[C@H]1C(=O)O`, in test [1], the Intrinsic activity was > 85%.
For the molecule `CC(C)(N)C(=O)N[C@H](COCc1ccccc1)c1nnnn1CCCC(=O)NCCc1ccccc1`, in test [1], the EC50 is 23 nM and the Intrinsic activity is > 85%.
Consider `CCCCNC(=O)CCCn1nnnc1[C@@H](COCc1ccccc1)NC(=O)C(C)(C)N`, for which the Intrinsic activity in test [1] is > 85%.
Regarding `CC(C)(N)C(=O)N[C@H](COCc1ccccc1)c1nnnn1CCCC(=O)N[C@H]1CC[C@H](O)CC1`, in test [1], the response was half-maximal at 521 nM (EC50) and the Intrinsic activity is > 85%.
On the same counts, the results for `CN(CCc1cccc(O)c1)C(=O)CCCn1nnnc1[C@@H](COCc1ccccc1)NC(=O)C(C)(C)N` are 3.1 nM and > 85%.
Turning to `CC(C)(N)C(=O)N[C@H](COCc1ccccc1)c1nnnn1CCCC(=O)Nc1ccccc1`, in test [1], it took 70 nM to reach a half-maximal effect (EC50) and the Intrinsic activity is > 85%.
On the same counts, the results for `CC(C)(N)C(=O)N[C@H](COCc1ccccc1)c1nnnn1CCCC(=O)NCC(F)(F)F` are 26 nM and > 85%.
Take `CC(C)(N)C(=O)N[C@H](COCc1ccccc1)c1nnnn1CCNC(=O)CCCCO`: in test [1], the midpoint of the response, the EC50, lay at 4.4 nM and the Intrinsic activity was > 85%. The molecule also returned an Activity in the test on Rattus norvegicus [2] of 722%.
As to `CC(C)(N)C(=O)N[C@H](COCc1ccccc1)c1nnnn1CCCC(=O)NCCN1CCNC1=O`, in test [1], the EC50 worked out at 3.3 nM and the Intrinsic activity was > 85%.
On the same counts, the results for `CCOC(=O)CCNC(=O)CCCn1nnnc1[C@@H](COCc1ccccc1)NC(=O)C(C)(C)N` are 140 nM and > 85%.
The corresponding values for `CC(C)(N)C(=O)N[C@H](COCc1ccccc1)c1nnnn1CCCC(=O)NCCC(=O)O` are 204 nM and > 85%.
As to `CC(C)(N)C(=O)N[C@H](COCc1ccccc1)c1nnnn1CCCC(=O)NCCOCCO`, in test [1], the EC50 was 0.7 nM and the Intrinsic activity is > 85%.
The corresponding values for `CC(C)(N)C(=O)N[C@H](COCc1ccccc1)c1nnnn1CCCC(=O)NCc1ccccc1` are 32 nM and > 85%.
On the same counts, the results for `CC(C)(N)C(=O)N[C@H](COCc1ccccc1)c1nnnn1CCOc1ccccc1C(=O)NCCO` are 11 nM and > 85%.
As to `CC(C)(N)C(=O)N[C@H](COCc1ccccc1)c1nnnn1CCCC(=O)NCCS(N)(=O)=O`, in test [1], the EC50 is 1.4 nM and the Intrinsic activity was > 85%. Moreover, the Activity in the test with Rattus norvegicus [2] came to 408%.
Take `CC(C)(N)C(=O)N[C@H](COCc1ccccc1)c1nnnn1CCOc1cccc(C(=O)NCCCCO)c1`: in test [1], the EC50 was 3 nM and the Intrinsic activity is > 85%.
On the same counts, the results for `CN(CCc1cccc(S(=O)(=O)CCO)c1)C(=O)CCCn1nnnc1[C@@H](COCc1ccccc1)NC(=O)C(C)(C)N` are 2.9 nM and > 85%.

These data come from ChEMBL document CHEMBL1144840, “Tetrazole based amides as growth hormone secretagogues” (Bioorg Med Chem Lett, 2008).
